Active and inactive are the calls of the source. No cut-off for these calls is given here.
Columns and labels:
[1] = system: Cystic fibrosis transmembrane conductance regulator (Homo sapiens), P13569 [F508del]; assay: Activity at CFTR F508 deletion mutant expressed in forskolin-stimulated FRT cells assessed as maximal increase in iodine influx measured as YFP quenching rate up to 20 uM after 24 hrs by fluorescence assay; assay type: cell-based
Method in brief: (§1)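 ΔF508-CFTR and halide-sensitive YFP coexpressed in FRT cells, held at 27 °C for 24 h for rescue, then stimulated 30–40 min with 20 μM forskolin with or without compound at 0.2, 2 and 20 μM. Fluorescence read before and after I– addition (100 mM final). Normalized decay fitted exponentially for maximal quenching rate; dose–response fitted with Hill equation for potency and maximal effect. Three independent determinations.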

[2] = system: Cystic fibrosis transmembrane conductance regulator (Homo sapiens), P13569 [F508del]; assay: Activity at CFTR F508 deletion mutant expressed in forskolin-stimulated FRT cells assessed as maximal increase in iodine influx measured as YFP quenching rate at 0.2 uM after 24 hrs by fluorescence assay; assay type: cell-based; method in brief: as §1
[3] = Negative ionotropic activity in potassium depolarized guinea pig longitudinal smooth muscle assessed as inhibition of calcium-induced contraction; assay type: functional, Cavia porcellus
[4] = organism: Cavia porcellus; assay: Negative ionotropic activity in potassium depolarized guinea pig longitudinal smooth muscle assessed as inhibition of calcium-induced contraction at 5 X 10^-5 M; assay type: functional
[5] = Ratio EC50 for negative chronotropic activity against potassium-induced contraction in guinea pig right atrium to EC50 for negative […] activity against potassium-induced contraction in guinea pig left atrium; assay type: functional, Cavia porcellus, Cardiac atrium
[6] = Ratio EC50 for nifedipine to compound for negative […] activity against potassium-induced contraction in left atrium of guinea pig; assay type: functional, Cavia porcellus, Cardiac atrium
[7] = system: Cystic fibrosis transmembrane conductance regulator (Homo sapiens), P13569 [F508del]; assay: Activity at CFTR F508 deletion mutant expressed in forskolin-stimulated FRT cells assessed as maximal increase in iodine influx measured as YFP quenching rate after 24 hrs by fluorescence assay; assay type: cell-based; method in brief: as §1
[8] = Binding affinity to CFTR F508 deletion mutant expressed in forskolin-stimulated FRT cells assessed as increase in iodine influx measured as YFP quenching rate after 24 hrs by fluorescence assay; assay type: cell-based; method in brief: as §1
[9] = Negative ionotropic activity against potassium-induced contraction in guinea pig left atrium assessed as decrease in developed tension; conditions: Cavia porcellus, Cardiac atrium
[10] = Negative ionotropic activity against potassium-induced contraction in guinea pig left atrium assessed as […] at 10^-6 M relative to control; assay type: functional; conditions: Cavia porcellus, Cardiac atrium
Method in brief: (§2)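 Isolated guinea pig left atrium paced at 1 Hz. Drugs added cumulatively. Negative inotropic effect expressed as percent change from control, n = 5–6. […] Student's t-test against control at each concentration, P < 0.05. Mean ± SEM.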

[11] = Negative chronotropic activity against potassium-induced contraction in guinea pig right atrium assessed as decrease atrial rate at 10^-5 M relative to control; assay type: functional; conditions: Cavia porcellus, Cardiac atrium
Method in brief: (§3)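 Spontaneously beating isolated guinea pig right atrium, pretreatment rate 165–190 beats/min. Drugs added cumulatively. Decrease in atrial rate expressed as percent change from control, n = 7–8. […] Control versus treated tested at each concentration by Student's t-test, P < 0.05. Mean ± SEM.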

[12] = Bronchodilatory activity in guinea pig trachea assessed as inhibition of carbachol-induced contraction at 10^-5 M; assay type: functional; conditions: Cavia porcellus
[13] = system: Aorta; assay: Vasorelaxant activity in potassium depolarized guinea pig aortic strip assessed as inhibition of calcium-induced contraction at 10^-5 M; assay type: functional; conditions: Cavia porcellus
Method in brief: (§4)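 Guinea pig aortic strips depolarized with 80 mM K+, with cumulative drug addition. Relaxation given as mean ± SEM. […] Student's t-test against control, P < 0.05.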

[14] = organism: Cavia porcellus; assay: Negative ionotropic activity in potassium depolarized guinea pig longitudinal smooth muscle assessed as inhibition of calcium-induced contraction at 10^-5 M; assay type: functional
[15] = Bronchodilatory activity in guinea pig trachea assessed as inhibition of carbachol-induced contraction; assay type: functional, tissue-based, Cavia porcellus
[16] = organism: Cavia porcellus; assay: Negative ionotropic activity in potassium depolarized guinea pig longitudinal smooth muscle assessed as inhibition of calcium-induced contraction at 10^-6 M; assay type: functional
[17] = Bronchodilatory activity in guinea pig trachea assessed as inhibition of carbachol-induced contraction at 10^-4 M; assay type: functional; conditions: Cavia porcellus
[18] = Bronchodilatory activity in guinea pig trachea assessed as inhibition of carbachol-induced contraction at 10^-7 M; assay type: functional; conditions: Cavia porcellus
[19] = system: Aorta; assay: Vasorelaxant activity in potassium depolarized guinea pig aortic strip assessed as inhibition of calcium-induced contraction at 10^-4 M; assay type: functional; conditions: Cavia porcellus; method in brief: as §4
[20] = Negative ionotropic activity against potassium-induced contraction in guinea pig left atrium assessed as […] at 10^-7 M relative to control; assay type: functional; conditions: Cavia porcellus, Cardiac atrium; method in brief: as §2
[21] = Negative chronotropic activity against potassium-induced contraction in guinea pig right atrium assessed as decrease atrial rate at 5 X 10^-6 M relative to control; assay type: functional; conditions: Cavia porcellus, Cardiac atrium; method in brief: as §3
[22] = Negative ionotropic activity against potassium-induced contraction in guinea pig left atrium assessed as […] at 5 X 10^-6 M relative to control; assay type: functional; conditions: Cavia porcellus, Cardiac atrium; method in brief: as §2
[23] = Negative chronotropic activity against potassium-induced contraction in guinea pig right atrium assessed as decrease atrial rate at 10^-6 M relative to control; assay type: functional; conditions: Cavia porcellus, Cardiac atrium; method in brief: as §3

Cystic fibrosis transmembrane conductance regulator (Homo sapiens), P13569 [F508del], sequence (P13569 as listed by the source): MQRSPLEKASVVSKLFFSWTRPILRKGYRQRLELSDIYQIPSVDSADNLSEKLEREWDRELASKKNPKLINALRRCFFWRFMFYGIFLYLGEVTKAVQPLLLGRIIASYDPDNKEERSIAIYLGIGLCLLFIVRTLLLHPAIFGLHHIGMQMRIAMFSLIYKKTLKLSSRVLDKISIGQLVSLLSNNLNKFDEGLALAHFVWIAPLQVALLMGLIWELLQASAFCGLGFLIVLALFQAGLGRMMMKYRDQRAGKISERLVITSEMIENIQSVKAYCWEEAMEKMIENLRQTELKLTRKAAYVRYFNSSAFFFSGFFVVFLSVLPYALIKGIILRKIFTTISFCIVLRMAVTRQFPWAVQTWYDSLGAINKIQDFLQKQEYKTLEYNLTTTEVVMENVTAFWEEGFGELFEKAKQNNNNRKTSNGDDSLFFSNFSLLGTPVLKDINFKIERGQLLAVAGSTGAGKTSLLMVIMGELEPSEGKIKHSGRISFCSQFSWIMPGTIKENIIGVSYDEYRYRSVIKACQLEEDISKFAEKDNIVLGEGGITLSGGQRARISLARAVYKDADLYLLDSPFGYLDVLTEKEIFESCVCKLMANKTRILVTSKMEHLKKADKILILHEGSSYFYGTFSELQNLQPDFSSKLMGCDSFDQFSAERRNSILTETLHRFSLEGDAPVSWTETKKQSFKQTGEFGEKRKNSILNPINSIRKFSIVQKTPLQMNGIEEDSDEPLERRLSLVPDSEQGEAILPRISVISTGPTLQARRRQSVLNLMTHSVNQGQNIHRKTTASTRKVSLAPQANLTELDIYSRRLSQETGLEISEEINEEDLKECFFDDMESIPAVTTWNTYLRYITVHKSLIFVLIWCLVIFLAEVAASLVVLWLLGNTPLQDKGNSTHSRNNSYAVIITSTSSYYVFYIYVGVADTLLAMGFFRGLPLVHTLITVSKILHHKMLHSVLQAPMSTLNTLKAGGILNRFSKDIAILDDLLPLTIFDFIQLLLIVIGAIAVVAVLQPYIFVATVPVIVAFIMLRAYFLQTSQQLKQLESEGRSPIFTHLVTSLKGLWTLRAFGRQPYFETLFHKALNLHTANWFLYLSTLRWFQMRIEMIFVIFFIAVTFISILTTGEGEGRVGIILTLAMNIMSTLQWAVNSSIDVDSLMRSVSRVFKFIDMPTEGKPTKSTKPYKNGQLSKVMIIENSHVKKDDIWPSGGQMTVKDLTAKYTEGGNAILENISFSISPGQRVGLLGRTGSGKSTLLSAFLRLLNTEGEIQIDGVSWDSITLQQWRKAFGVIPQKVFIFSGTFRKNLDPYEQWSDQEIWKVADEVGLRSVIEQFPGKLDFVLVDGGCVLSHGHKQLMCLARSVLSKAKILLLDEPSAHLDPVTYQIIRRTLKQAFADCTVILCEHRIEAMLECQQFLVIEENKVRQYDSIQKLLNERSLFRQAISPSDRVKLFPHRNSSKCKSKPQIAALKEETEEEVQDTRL

Row | Compound | Activity [1] | Activity [2] | IC50 [3] [nM] | Emax [7] [ms-1] | Kd [8] [nM] | EC50 [9] [nM] | other results
1 | COC(=O)C1=C(C)NC(C)=C(C(=O)OC)C1c1c(-c2cc(OC)c(OC)cc2[N+](=O)[O-])nc2sccn12 | inactive | inactive | 11400 | – | – | – | inhibition [4]: 86%; Ratio EC50 [5]: 9
2 | COC(=O)C1=C(C)NC(C)=C(C(=O)OC)C1c1c(Cl)nc2scc(C)n12 | – | inactive | 510 | 60 | 21400 | – | Ratio EC50 [6]: 2.6
3 | C=CCOC(=O)C1=C(C)NC(C)=C(C(=O)OCC=C)C1/C=C/c1ccccc1OC | – | – | 940 | 59 | 400 | 34 | inhibition at 1 µM [10]: 83%; inhibition at 10 µM [11]: 6%; inhibition at 10 µM [12]: 29%; inhibition at 10 µM [13]: 1%; inhibition [14]: 68%
4 | COC(=O)C1=C(C)NC(C)=C(C(=O)OC)C1c1c(Cl)nc2sc(Cl)cn12 | – | inactive | 680 | 60 | 6800 | – | Ratio EC50 [6]: 2.6; IC50 [15]: 3660 nM; inhibition [16]: 60%; inhibition at 100 µM [17]: 87%
5 | COC(=O)C1=C(C)NC(C)=C(C(=O)OC)C1c1c(-c2ccc(OC)c(OC)c2)nc2sccn12 | inactive | inactive | 450 | – | – | – | inhibition [16]: 90%
6 | COC(=O)C1=C(C)NC(C)=C(C(=O)OC)C1c1c(Cl)nc2sc(C)cn12 | inactive | inactive | – | – | – | – | –
7 | COC(=O)C1=C(C)NC(C)=C(C(=O)OC)C1c1c(C(F)(F)F)nc2sc(C)cn12 | – | inactive | 95 | 60 | 12000 | – | IC50 [15]: 31 nM; inhibition [16]: 92%; inhibition at 0.1 µM [18]: 64%
8 | COC(=O)C1=C(C)NC(C)=C(C(=O)OC)C1c1c(-c2ccccc2OC(F)(F)F)nc2sccn12 | inactive | inactive | – | – | – | – | inhibition at 10 µM [12]: 47%
9 | CCOC(=O)C1=C(C)NC(C)=C(C(=O)OCC)C1c1c(Cl)nc2sc(C)cn12 | – | inactive | 57 | 60 | 8400 | 31 | inhibition at 100 µM [19]: 8%; IC50 [15]: 2340 nM; inhibition at 0.1 µM [20]: 56%; inhibition at 5 µM [21]: 36%
10 | C=CCOC(=O)C1=C(C)NC(C)=C(C(=O)OCC=C)C1c1c(-c2cc(OC)ccc2OC)nc2sccn12 | inactive | inactive | 320 | – | – | 340 | inhibition at 100 µM [19]: 31%; inhibition at 5 µM [22]: 81%; inhibition at 1 µM [23]: 32%
11 | COC(=O)C1=C(C)NC(C)=C(C(=O)OC)C1c1c(-c2cccc(OC)c2)nc2sccn12 | – | inactive | – | 60 | 34200 | – | –
12 | COC(=O)C1=C(C)NC(C)=C(C(=O)OC)C1c1c(-c2c(OC)ccc(OC)c2[N+](=O)[O-])nc2sccn12 | inactive | inactive | – | – | – | – | –
13 | CCOC(=O)C1=C(C)NC(C)=C(C(=O)OCC)C1c1cccc(Oc2ccccc2)c1 | – | – | 230 | 62 | 370 | 29 | inhibition at 1 µM [10]: 80%; inhibition at 10 µM [12]: 30%; inhibition at 10 µM [13]: 17%; inhibition at 5 µM [21]: 38%; inhibition [14]: 83%
